# From PubChem BioAssay
# An excerpt weighted towards active compounds, which were near 0.99% of everything screened.
# SKN-1 inh – suppressors of acrylamide-induced Pgst-4::GFP reporter in worms, primary screen, SKN-1 inhibitor project, whole organism, uHTS, GFP/RFP fluorescence ratio, strain VP596; C. elegans VP596 Pgst-4::GFP/RFP ratio, 24 h; inhibition, % at 21.8 µM; 360,000 compounds, 0.49% hits;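 active means interference check ratio from 0.5 to 1.5 plus GFP to RFP signal ratio inhibition reaching or exceeding a fixed threshold, cut at about 30% in these data, passing the limit was not always enough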
# TLR4 MyD88 comp – inhibitors of TLR4-MyD88 association in cells, primary screen, cell-based, HeLa CL3-4, BLA complementation, FRET ratio. Toll-like receptor 4 (Homo sapiens) + Myeloid differentiation primary response protein …. HeLa CL3-4 TLR4/MyD88 BLA complementation. inhibition, % at 8.4 µM. 200,000 compounds, 0.18% hits. AID 861, 2007; in the data active means inhibition above about 25%;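 further: 0% = vehicle and 100% = reference inhibitor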
# Target sequence (O00206 whole entry, looked up): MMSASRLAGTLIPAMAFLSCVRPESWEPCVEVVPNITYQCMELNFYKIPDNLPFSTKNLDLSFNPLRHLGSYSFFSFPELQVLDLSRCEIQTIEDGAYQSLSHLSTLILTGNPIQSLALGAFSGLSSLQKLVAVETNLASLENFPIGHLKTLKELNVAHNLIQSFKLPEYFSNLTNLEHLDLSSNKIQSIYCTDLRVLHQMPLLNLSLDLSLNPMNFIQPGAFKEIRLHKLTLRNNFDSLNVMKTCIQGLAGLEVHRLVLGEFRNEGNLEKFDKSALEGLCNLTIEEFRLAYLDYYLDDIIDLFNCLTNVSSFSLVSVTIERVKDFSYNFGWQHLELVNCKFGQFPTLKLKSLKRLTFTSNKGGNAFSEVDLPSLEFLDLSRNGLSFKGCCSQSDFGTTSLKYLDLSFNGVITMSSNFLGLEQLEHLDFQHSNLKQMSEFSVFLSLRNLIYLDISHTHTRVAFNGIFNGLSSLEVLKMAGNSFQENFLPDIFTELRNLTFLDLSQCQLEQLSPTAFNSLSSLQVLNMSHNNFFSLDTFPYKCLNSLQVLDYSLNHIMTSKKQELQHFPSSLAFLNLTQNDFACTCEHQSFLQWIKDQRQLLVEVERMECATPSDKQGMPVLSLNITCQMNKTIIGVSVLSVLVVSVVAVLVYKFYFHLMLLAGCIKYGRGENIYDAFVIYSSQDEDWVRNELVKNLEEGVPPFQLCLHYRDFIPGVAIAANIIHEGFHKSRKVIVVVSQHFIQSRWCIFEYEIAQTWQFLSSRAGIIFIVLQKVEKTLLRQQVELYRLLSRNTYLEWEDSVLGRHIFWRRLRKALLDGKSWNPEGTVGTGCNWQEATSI
# Target sequence (Q99836 whole entry, looked up): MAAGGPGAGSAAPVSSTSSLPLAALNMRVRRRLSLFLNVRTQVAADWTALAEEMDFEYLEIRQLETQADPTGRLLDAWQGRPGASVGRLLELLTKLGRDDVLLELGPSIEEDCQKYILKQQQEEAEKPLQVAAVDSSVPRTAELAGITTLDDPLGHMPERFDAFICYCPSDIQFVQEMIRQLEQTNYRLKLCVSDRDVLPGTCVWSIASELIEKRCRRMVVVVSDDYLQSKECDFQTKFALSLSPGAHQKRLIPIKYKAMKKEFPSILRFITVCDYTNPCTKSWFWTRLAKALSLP
# MT1-MMP act inh – blockers of MT1-MMP proenzyme processing, primary screen, HT1080 RFP-PRO-GFP cells, GFP/RFP fluorescence. Matrix metalloproteinase-14 (Homo sapiens), P50281. GFP/RFP ratio fluorescence, overnight; percent of plate control window, DMSO zero. GFP/RFP ratio change, % at 20 µM. 360,000 compounds, 0.061% hits. AID 651647, 2012;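 active means GFP/RFP ratio change of at least 30% with cell ATP level not reduced by more than half and red fluorescence within 50% of control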
#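 Test system: HT1080 RFP-PRO-GFP cells; Benchmarks: DMSO and RFP-L50D-GFP cell wells; Timing: cells overnight before dosing, compound overnight, 37 °C, 5% CO2; Compound: one 20 µM compound dose with 1% DMSO; Read-out: GFP/RFP fluorescence ratio.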
# NOD2-RIPK2 inh – NOD2-RIPK2 binding disruptors in cells, primary screen, fluorescence, CHO cells, BLA complementation; Receptor-interacting serine/threonine-protein kinase 2 (Homo sapiens), O43353; CCF4 ratio; inhibition, % at 4.98 µM; 360,000 compounds, 0.38% hits; in the data active means inhibition above about 21%;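 further: 0% = vehicle only and 100% = reference blocker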
# TLR9-MyD88 block – inhibitors of TLR9-MyD88 association in cells, primary screen, cell-based, CHO, BLA complementation, fluorescence; 340,000 compounds, 0.21% hits; CCF4 FRET ratio; inhibition, % at 4.98 µM; AID 504734, 2011;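 active means inhibition above the mean over all tested compounds plus 3 SD, cut at about 21% in these data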;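 further: 0% = DMSO only wells and 100% = clavulanate BLA inhibitor control wells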
# * marks the source's active call; other numbers are inactive results; . = no result shown.
SMILES,SKN-1 inh,TLR4 MyD88 comp,MT1-MMP act inh,NOD2-RIPK2 inh,TLR9-MyD88 block
CCCC[C@@H]1C=C(C(=O)O)[C@H](c2ccc(Cl)cc2)N1S(=O)(=O)c1ccc(C)cc1,6.3,.,9.7,-8.7,9.0
O=C(O)CSc1nc2sc3c(c2c(=O)n1Cc1ccccc1)CCCCC3,1.0,.,6.1,-3.5,12.2
COc1c(C(=O)Nc2nccs2)ccc2ccccc12,55.2*,.,0.6,-3.9,-0.9
CN(c1ccccc1)c1nc2ccsc2c(=O)s1,43.0*,-3.7,-2.1,-7.6,2.0
Cc1cc2ccccc2n1CCNC(=O)Cc1ccccc1,42.5,4.1,43.0,-1.9,-5.0
O=C(CCN1C(=O)/C(=C/c2ccccc2Cl)SC1=S)Nc1ccccc1C(=O)O,39.2*,.,2.3,8.2,0.3
Cc1ccc(NC(=O)c2cccs2)cc1NC(=O)c1ccco1,43.9*,-6.7,0.7,5.1,-3.4
O=C(NCc1ccc(Cl)cc1)C1CCN(c2nnc(N3CCCC3=O)s2)CC1,37.3*,.,1.8,-10.1,4.3
O=C(Nc1ccc(SC(F)F)cc1)c1ccccc1F,41.0*,-9.9,4.8,-1.0,1.4
CCn1c(CSc2nnc(-c3ccncc3)n2C)nc2cc(C(=O)O)ccc21,40.6*,.,20.9,-7.6,1.6
COC(=O)C1=NN(c2ccc(C)cc2)C2C(=O)N(c3ccccc3OC)C(=O)C12 (stereo not drawn),-4.9,.,-2.3,-10.6,-4.5
O=C(c1cc(COc2ccc(F)cc2Cl)on1)N1C[C@H]2CC[C@H]1C2,14.5,.,7.4,-2.0,-4.3
N#Cc1ccccc1OCC(=O)NNC(=O)CCNC(=O)c1ccccc1,-11.3,.,0.4,0.9,-0.3
COc1ccc(/C=N/Nc2cc(C)nc3ccccc23)cc1,29.6,.,10.9,10.5,-0.2
CN(C)S(=O)(=O)c1cccc(C(=O)N=C2N=C3C=CC(Cl)=CN3Cc3ccccc32)c1,56.6*,.,-2.9,1.4,11.4
O=[N+]([O-])c1ccc(OC/C=C2\Oc3ccc([N+](=O)[O-])cc3C2N2CCOCC2)cc1 (stereo not drawn),37.3*,-19.5,-2.3,-2.1,-8.3
O=C(NN=C1C2CC3CC1CC(Cl)(C3)C2)c1ccccn1,0.6,-0.2,2.3,-0.8,-0.1
Cc1ccc(C(=O)n2nc(-c3cccnc3)nc2N)cc1,37.1*,6.6,2.1,-0.3,5.0
COC/C=C/C1=CC2=CC(=O)C(C)(OC(=O)C3CCCC3)C(=O)C2=CO1 (stereo not drawn),36.2*,.,3.4,-0.9,9.2
COc1cc(NC(=O)Cn2ncc3c2-c2ccccc2OC3)cc(OC)c1OC,-7.7,0.2,-2.2,30.3*,0.4
CC(Oc1ccc(Br)cc1)C(=O)Nc1cc(Cl)ccc1N1CCN(C)CC1 (stereo not drawn),13.6,.,-6.2,-2.3,-5.2
Cc1cccc(C)c1OCC(O)CN1CCC(CN2C(=O)c3cccc4cccc(c34)C2=O)CC1 (stereo not drawn),-7.5,-1.0,-3.5,9.5,-5.5
COc1ccc(S(=O)(=O)N2CCC3CC2c2c(-c4ccc(C(F)(F)F)cc4)cccc23)cc1 (stereo not drawn),5.3,.,-2.4,-10.3,.
Cc1ccc(NC(=O)COc2ccc(Br)cc2CO)cc1S(=O)(=O)N1CCOCC1,41.2*,.,1.8,12.6,5.8
Cn1ccnc1CN1CCCCC1C(=O)Nc1ccc(Oc2cccnc2)cc1 (stereo not drawn),12.0,.,-3.6,-0.7,-5.9
SMILES,SKN-1 inh,TLR4 MyD88 comp,MT1-MMP act inh,NOD2-RIPK2 inh,TLR9-MyD88 block
CCn1c(=O)c([N+](=O)[O-])c(NCCN(C)C)c2ccccc21,0.1,3.3,7.6,-7.4,-2.4
O=C(CN1CCN(S(=O)(=O)N2CCCCC2)CC1)Nc1cc(Cl)cc(Cl)c1,36.9*,.,3.1,8.5,1.0
C[C@H]1CN([C@@H](C)CO)C(=O)CCCn2cc(nn2)CO[C@@H]1CN(C)S(=O)(=O)c1ccc(Cl)cc1,-13.3,.,9.8,-4.1,-2.5
O=c1cc(/C=C/c2ccccc2)oc2ccccc12,43.1*,-2.8,2.1,6.4,-6.6
COCCn1c(C)cc(/C=C2/SC(=O)N(CC(=O)N3CCCC3)C2=O)c1C,5.5,.,2.5,1.8,-1.2
O=C1C(=Cc2ccc(Cl)cc2)Cc2ccccc21,0.5,.,9.3,-14.9,.
O=C(NNC(=O)c1ccccc1-n1cccc1)c1ccc(Cl)cc1,37.0*,9.2,6.0,3.4,-0.5
O=C(Nc1nc(-c2ccc(S(=O)(=O)N3CCCC3)cc2)cs1)c1cccs1,37.6*,15.5,-10.7,-9.3,-10.6
O=C(COC(=O)CCNS(=O)(=O)c1ccccc1)Nc1ccc(OC(F)F)cc1,45.1*,.,-1.9,3.1,-13.9
Cc1ccc(C(=O)CSC2=C(C#N)C(c3ccco3)C3=C(CC(C)(C)CC3=O)N2)cc1 (stereo not drawn),27.6*,8.0,-0.5,-9.3,-8.1
NC(=O)c1nsc(C(=O)N(Cc2ccccc2Cl)C(C(=O)NCC2CCCO2)c2ccc(O)cc2)c1N (stereo not drawn),-8.1,.,0.0,-1.5,1.0
Cc1ccc(Nc2nc(-c3cccs3)cs2)nc1,46.4*,10.4,-8.2,3.0,-7.5
CC1=CC(C)(C)N(S(=O)(=O)c2ccc(F)cc2)c2ccccc21,11.8,4.0,-4.1,4.0,-0.3
Cc1ccc(-c2noc(C3CCCN(C(=O)c4ccccc4Br)C3)n2)o1 (stereo not drawn),-11.0,.,-5.8,-13.6,-8.9
O=C(c1ccccc1)N1CCN(C(=S)NCc2ccco2)CC1,3.6,9.2,1.4,-2.0,1.1
O=C(Cn1nc(-c2ccccc2)c2ccccc2c1=O)Nc1ccc(F)cc1,8.1,.,0.1,-3.4,-14.3
CCCn1c(SCC(=O)N2c3ccccc3CC2C)n[nH]c1=O (stereo not drawn),11.7,.,4.5,-1.6,1.6
O=C(CC1C(=O)NCCN1Cc1cccc(F)c1)NCCCCCN1CCOCC1 (stereo not drawn),18.2,.,-4.1,-6.7,-3.7
CCCn1c(N)c(C(=O)CSc2n[nH]c(-c3ccc(C)cc3)n2)c(=O)[nH]c1=O,-4.1,.,-3.0,7.3,-11.5
CC(C)(C)OC(=O)N[C@@H](Cc1ccccc1)c1nnc(S(=O)(=O)Cc2ccccc2)o1,.,14.0,.,.,.
Cc1ccc2c([N+](=O)[O-])c(C)ccc2n1,35.4*,1.6,-8.7,-4.8,10.0
O=C(Nc1ccc2nc(-c3ccccc3)oc2c1)c1ccco1,75.3*,-13.2,5.2,-0.2,-5.1
CCc1nnc(NC(=O)CSc2nnc(COc3cccc(C)c3)o2)s1,54.3*,13.9,-1.6,5.6,-12.0
O=c1cc(-c2ccccc2)oc2ccccc12,2.8,.,0.0,-2.7,7.3
